What was measured:
L1210 [1] = experiment: Antileukemic activity against L1210 leukemia cells in female B6D2F1/J mice at 56 mg/kg dose (post inoculation life span, days); format: functional, Mus musculus
Outline: (§1)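 Female B6D2F1/J mice (about 20 g) inoculated ip on day 0 with ascites fluid containing 10^6 L1210 cells. Starting 24 h later, hydrochloride salt given ip daily for 7 consecutive days in water (neutralized with 1 N NaOH when necessary), 0.01 mL/g body weight. Five mice per dose. Life span reported as mean ± 1 SD. Increased life span calculated as (T/C - 1) × 100 against untreated controls.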

CCRF-CEM = experiment: Cytotoxicity against CCRF-CEM human leukemic lymphoblastoid cell lines; format: functional, cell-based
L1210 [2] = experiment: Antileukemic activity against L1210 leukemia cells in female B6D2F1/J mice at 93 mg/kg dose(Mean increased life span, calculated as (T/C-1)X100); format: functional, Mus musculus; outline: as §1
CCRF-CEM/ara-C = experiment: Cytotoxicity against CCRF-CEM/ara-C human leukemic lymphoblastoid cell lines; format: functional, cell-based
Outline: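 Ara-C-resistant subline of CCRF-CEM human leukemic lymphoblasts, deficient in deoxycytidine kinase activity. Growth inhibition measured in culture.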

L1210 [3] = experiment: Antileukemic activity against L1210 leukemia cells in female B6D2F1/J mice at 34 mg/kg dose (post inoculation life span, days); format: functional, Mus musculus; outline: as §1
L1210 [4] = experiment: Antileukemic activity against L1210 leukemia cells in female B6D2F1/J mice at 93 mg/kg dose (post inoculation life span, days); format: functional, Mus musculus; outline: as §1
L1210 [5] = experiment: Antileukemic activity against L1210 leukemia cells in female B6D2F1/J mice at 156 mg/kg dose(Mean increased life span, calculated as (T/C-1)X100); format: functional, Mus musculus; outline: as §1
L1210 [6] = experiment: Antileukemic activity against L1210 leukemia cells in female B6D2F1/J mice at 208 mg/kg dose(Mean increased life span, calculated as […]; format: functional, Mus musculus; outline: as §1
L1210 [7] = experiment: Antileukemic activity against L1210 leukemia cells in female B6D2F1/J mice at 56 mg/kg dose(Mean increased life span, calculated as (T/C-1)[…]); format: functional, Mus musculus; outline: as §1
L1210 [8] = experiment: Antileukemic activity against L1210 leukemia cells in female B6D2F1/J mice at 156 mg/kg dose (post inoculation life span, days); format: functional, Mus musculus; outline: as §1
L1210 [9] = experiment: Antileukemic activity against L1210 leukemia cells in female B6D2F1/J mice at 208 mg/kg dose (post inoculation life span, days); format: functional, Mus musculus; outline: as §1
L1210 [10] = experiment: Antileukemic activity against L1210 leukemia cells in female B6D2F1/J mice at 34 mg/kg dose(Mean increased life span, calculated as (T/C-1)X100); format: functional, Mus musculus; outline: as §1
RPMI 6410 = experiment: Cytotoxicity against RPMI-6410 human leukemic lymphoblastoid cell lines; format: functional, cell-based
MOLT-4 = experiment: Cytotoxicity against MOLT-4 human leukemic lymphoblastoid cell lines; format: functional, cell-based
L1210 [11] = experiment: Antileukemic activity against L1210 leukemia cells in female B6D2F1/J mice at 56 mg/kg dose(Mean increased life span, calculated as (T/C-1)X100); format: functional, Mus musculus; outline: as §1
L1210 [12] = experiment: Antileukemic activity against L1210 leukemia cells in female B6D2F1/J mice at 208 mg/kg dose(Mean increased life span, calculated as (T/C-1)X100); format: functional, Mus musculus; outline: as §1

| SMILES | Life span (L1210 [1]) [days] | IC50 (CCRF-CEM) [nM] | Mean increased life span (L1210 [2]) [%] | IC50 (CCRF-CEM/ara-C) [µM] | Life span (L1210 [3]) [days] | Life span (L1210 [4]) [days] | Mean increased life span (L1210 [5]) [%] | Mean increased life span (L1210 [6]) [%] | Mean increased life span (L1210 [7]) [%] | Life span (L1210 [8]) [days] | Life span (L1210 [9]) [days] | Mean increased life span (L1210 [10]) [%] | IC50 (RPMI 6410) [µM] | IC50 (MOLT-4) [nM] | Mean increased life span (L1210 [11]) [%] | Mean increased life span (L1210 [12]) [%] |
| --- | --- | --- | --- | --- | --- | --- | --- | --- | --- | --- | --- | --- | --- | --- | --- | --- |
| Nc1ccn([C@@H]2O[C@H](CO)[C@@H](O)[C@@H]2O[N+](=O)[O-])c(=O)n1 | 10.4 | 600 | 71 | 1000 | 7.4 | 10.8 | 118 | 162 | 64 | 13.8 | 16.6 | 17 | 6 | 400 | – | – |
| Nc1ccn([C@@H]2O[C@H](CO)[C@@H](O)[C@@H]2O)c(=O)n1 [CYTARABINE] | 13 | 20 | 128 | 100 | 12.8 | 14 | 157 | – | – | 16.25 | 16.6 | 102 | 0.06 | 10 | 105 | 162 |
